Measured values as given in ChEMBL document CHEMBL3758117, “Discovery of indeno[1,2-b]quinoxaline derivatives as potential anticancer agents” (Eur J Med Chem, 2016).
Active and inactive are the calls of the source. The calls are words filed in the database; no cut-off is given here.

Columns and labels:
[1] = system: MRC5; assay: Antiproliferative activity against human MRC5 cells after 72 hrs by XTT assay; format: cell-based; settings: MRC5, 72 h
Outline: (§1)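 Cells kept as monolayers in DMEM with 10% FBS, penicillin, streptomycin and amphotericin at 37°C, 5% CO2. Seeded at 5 x 10³ cells/well and exposed to compound for 72 h in medium with 10% FBS. XTT plus electron-coupling reagent added, 4 h at 37°C, absorbance read at 492 nm. Percent of control growth uses mean absorbance (n = 3). The 50% value is taken from the linear portion of the curve.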

[2] = system: Escherichia coli; assay: Binding affinity to Escherichia coli negative supercoiled pBR322 DNA at 10 uM after 12 hrs by ethidium bromide staining based agarose gel electrophoresis
Outline: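 Negatively supercoiled pBR322 (400 ng) in TE buffer pH 8.0 was incubated with compound at 10 μM for 12 h at room temperature. Loading buffer with sarkosyl was added. Samples were run on 1% agarose at 6 V/cm for 2.5 h in TAE pH 8.5, stained with ethidium bromide and photographed under UV.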

[3] = biological target: DNA topoisomerase 2-alpha (Homo sapiens) (UniProt P11388); assay: Inhibition of human DNA topoisomerase 2-mediated relaxation of supercoiled pBR322 DNA at 10 uM after 30 mins by ethidium bromide staining based agarose gel electrophoresis
Chain of DNA topoisomerase 2-alpha (Homo sapiens) (P11388 whole entry): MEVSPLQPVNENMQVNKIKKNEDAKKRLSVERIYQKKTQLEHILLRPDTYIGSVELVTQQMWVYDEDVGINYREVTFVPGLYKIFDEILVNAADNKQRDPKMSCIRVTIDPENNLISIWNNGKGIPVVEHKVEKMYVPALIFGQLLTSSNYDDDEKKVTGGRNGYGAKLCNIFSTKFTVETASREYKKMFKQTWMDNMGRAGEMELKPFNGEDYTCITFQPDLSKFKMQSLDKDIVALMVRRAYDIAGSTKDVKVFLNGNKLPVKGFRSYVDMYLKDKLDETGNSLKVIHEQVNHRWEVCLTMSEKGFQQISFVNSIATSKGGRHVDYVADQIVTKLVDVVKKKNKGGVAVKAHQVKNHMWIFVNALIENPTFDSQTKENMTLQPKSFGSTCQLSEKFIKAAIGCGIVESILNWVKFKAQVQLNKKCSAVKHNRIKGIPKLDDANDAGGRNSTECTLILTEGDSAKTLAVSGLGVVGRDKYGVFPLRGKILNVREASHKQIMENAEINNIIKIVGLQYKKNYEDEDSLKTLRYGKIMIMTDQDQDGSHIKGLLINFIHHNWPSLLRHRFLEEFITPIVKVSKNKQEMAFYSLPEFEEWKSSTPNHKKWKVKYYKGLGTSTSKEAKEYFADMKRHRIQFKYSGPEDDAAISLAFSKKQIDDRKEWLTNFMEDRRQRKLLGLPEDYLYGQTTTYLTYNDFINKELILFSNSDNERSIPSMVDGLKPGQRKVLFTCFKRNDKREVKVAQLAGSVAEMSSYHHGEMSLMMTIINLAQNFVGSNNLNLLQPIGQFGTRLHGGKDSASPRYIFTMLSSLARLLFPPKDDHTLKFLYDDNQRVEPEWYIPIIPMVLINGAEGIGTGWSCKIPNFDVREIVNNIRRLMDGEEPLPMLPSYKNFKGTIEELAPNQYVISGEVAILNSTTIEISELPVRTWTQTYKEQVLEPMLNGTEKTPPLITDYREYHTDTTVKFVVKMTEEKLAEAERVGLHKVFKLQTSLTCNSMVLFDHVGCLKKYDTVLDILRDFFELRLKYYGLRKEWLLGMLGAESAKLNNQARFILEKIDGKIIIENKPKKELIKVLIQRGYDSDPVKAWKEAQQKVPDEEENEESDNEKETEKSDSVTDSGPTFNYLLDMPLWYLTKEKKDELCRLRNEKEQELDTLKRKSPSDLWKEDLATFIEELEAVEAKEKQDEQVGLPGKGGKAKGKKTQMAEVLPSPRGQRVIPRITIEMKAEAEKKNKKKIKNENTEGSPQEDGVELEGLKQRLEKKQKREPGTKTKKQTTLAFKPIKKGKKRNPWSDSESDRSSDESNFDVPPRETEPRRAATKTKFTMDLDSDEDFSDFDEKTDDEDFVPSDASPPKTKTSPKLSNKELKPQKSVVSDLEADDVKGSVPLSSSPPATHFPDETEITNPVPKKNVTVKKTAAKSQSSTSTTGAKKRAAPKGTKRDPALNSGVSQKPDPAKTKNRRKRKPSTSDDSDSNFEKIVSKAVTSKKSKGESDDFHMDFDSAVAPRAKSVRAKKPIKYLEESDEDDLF
Outline: (§2)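 Human topo I or topo II (2 units) was reacted with 0.2 μg supercoiled pBR322 in 20 μl Tris-HCl pH 7.5 containing KCl, DTT, EDTA, MgCl2 and BSA, with DMSO held at 0.5%, for 30 min at 37°C. The reaction was stopped with SDS. Samples were run on 1% agarose in Tris-acetate/EDTA at 1.5 V/cm for 2-3 h and stained with ethidium bromide. Relaxation was quantified by densitometry of the supercoiled band area.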

[4] = system: MRC5; assay: Selectivity index, ratio of IC50 for human MRC5 cells to IC50 for human PC3 cells; format: functional
[5] = system: MRC5; assay: Selectivity index, ratio of IC50 for human MRC5 cells to IC50 for human MDA-MB-231 cells; format: functional
[6] = biological target: T1, DNA topoisomerase 1 (Homo sapiens) (UniProt P11387); assay: Inhibition of human DNA topoisomerase 1-mediated relaxation of supercoiled pBR322 DNA at 10 uM after 30 mins by ethidium bromide staining based agarose gel electrophoresis; outline: as §2
T1 sequence (whole entry): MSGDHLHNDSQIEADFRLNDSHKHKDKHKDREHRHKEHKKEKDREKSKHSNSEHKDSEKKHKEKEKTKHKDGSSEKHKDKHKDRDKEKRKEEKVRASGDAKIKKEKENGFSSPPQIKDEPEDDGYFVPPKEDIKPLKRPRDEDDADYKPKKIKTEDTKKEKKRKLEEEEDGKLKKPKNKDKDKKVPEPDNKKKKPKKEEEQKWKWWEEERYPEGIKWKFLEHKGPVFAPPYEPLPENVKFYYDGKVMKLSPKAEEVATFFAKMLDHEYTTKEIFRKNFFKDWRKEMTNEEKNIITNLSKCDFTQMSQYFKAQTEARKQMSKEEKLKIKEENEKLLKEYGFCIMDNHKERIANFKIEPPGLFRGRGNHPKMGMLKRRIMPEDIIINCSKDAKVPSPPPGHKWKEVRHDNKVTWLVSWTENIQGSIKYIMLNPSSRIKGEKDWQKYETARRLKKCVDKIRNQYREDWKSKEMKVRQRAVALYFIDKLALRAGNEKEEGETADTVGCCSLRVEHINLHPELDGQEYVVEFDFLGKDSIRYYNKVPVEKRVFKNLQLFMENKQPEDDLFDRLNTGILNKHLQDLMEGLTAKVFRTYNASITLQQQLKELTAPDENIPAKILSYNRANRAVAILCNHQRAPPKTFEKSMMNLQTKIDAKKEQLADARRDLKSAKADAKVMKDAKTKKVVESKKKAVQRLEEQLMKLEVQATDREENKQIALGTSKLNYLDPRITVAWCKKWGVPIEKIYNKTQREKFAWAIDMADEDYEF

[7] = biological target: T1, DNA topoisomerase 1 (Homo sapiens); assay: Inhibition of human DNA topoisomerase 1-mediated relaxation of supercoiled pBR322 DNA at 100 uM after 30 mins by ethidium bromide staining based agarose gel electrophoresis; outline: as §2
[8] = Selectivity index, ratio of IC50 for human MRC5 cells to IC50 for human H1299 cells; format: functional
[9] = Antiproliferative activity against human PC3 cells after 72 hrs by XTT assay; format: functional, cell-based; settings: PC-3, 72 h; outline: as §1
[10] = biological target: DNA topoisomerase 2-alpha (Homo sapiens) (UniProt P11388); assay: Inhibition of human DNA topoisomerase 2-mediated relaxation of supercoiled pBR322 DNA at 100 uM after 30 mins by ethidium bromide staining based agarose gel electrophoresis; outline: as §2
[11] = Antiproliferative activity against human HuH7 cells after 72 hrs by XTT assay; format: functional, cell-based; settings: Huh-7, 72 h; outline: as §1
[12] = system: MDA-MB-231; assay: Antiproliferative activity against human MDA-MB-231 cells after 72 hrs by XTT assay; format: functional, cell-based; settings: MDA-MB-231, 72 h; outline: as §1
[13] = system: Huh-7; assay: Selectivity index, ratio of IC50 for human MRC5 cells to IC50 for human HuH7 cells; format: functional
[14] = Antiproliferative activity against human H1299 cells after 72 hrs by XTT assay; format: functional, cell-based; settings: NCI-H1299, 72 h; outline: as §1

| Activity [2] | topoisomerase 2 inhibition (active/not active) [3] | inhibition [6] | topoisomerase 1 inhibition (active/inactive) [7] | inhibition call (active/not active) [10] | IC50 [12] [µM] | SMILES | IC50 [1] [µM] | Ratio IC50 [4] | Ratio IC50 [5] | Ratio IC50 [8] | IC50 [9] [µM] | IC50 [11] [µM] | Ratio IC50 [13] | IC50 [14] [µM] |
| --- | --- | --- | --- | --- | --- | --- | --- | --- | --- | --- | --- | --- | --- | --- |
| Active | inactive | Active | Active | Active | 0.66 | CN(C)CCCO/N=C1\c2ccccc2-c2nc3c(CN4CCCCC4)cccc3nc21.Cl | 0.89 | 0.98 | 1.35 | 1.07 | 0.91 | 0.63 | 1.41 | 0.83 |
| inactive | – | – | – | – | > 10 | O=C1c2ccccc2-c2nc3c(C(=O)O)cccc3nc21 | 71.2 | – | – | – | > 10 | > 10 | – | > 10 |
| inactive | – | – | inactive | inactive | > 10 | CN(C)CCCO/N=C1\c2ccccc2-c2nc3c(C(=O)O)cccc3nc21 | 15.1 | – | – | – | > 10 | > 10 | – | > 10 |
| inactive | – | – | inactive | inactive | > 10 | O=C1c2ccccc2-c2nc3c(CN4CCC(N5CCCCC5)CC4)cccc3nc21 | 89.7 | – | – | – | > 10 | > 10 | – | > 10 |
| – | Active | Active | Active | Active | – | COc1ccc2c(c1)/C(=N\OCCN1CCCC1)c1c-2c(O)nc2ccccc12 | – | – | – | – | – | – | – | – |
| inactive | – | – | inactive | inactive | > 10 | O=C1c2ccccc2-c2nc3c(CN4CCOCC4)cccc3nc21 | 95.7 | – | – | – | > 10 | > 10 | – | > 10 |
| inactive | – | inactive | Active | inactive | > 10 | CN(C)Cc1cccc2nc3c(nc12)-c1ccccc1C3=O | 77.8 | – | – | – | > 10 | > 10 | – | > 10 |
| inactive | inactive | Active | Active | Active | 0.99 | CN(C)CCCO/N=C1\c2ccccc2-c2nc3c(CN4CCC(N5CCCCC5)CC4)cccc3nc21.Cl | 3.49 | 0.57 | 3.53 | 0.68 | 6.12 | 0.82 | 4.26 | 5.14 |
| inactive | inactive | Active | Active | Active | 6.55 | O=C1c2ccccc2-c2nc3c(C(=O)NCCN4CCCC4)cccc3nc21 | 7.99 | 0.67 | 1.22 | 0.71 | 12 | 8.51 | 0.94 | 11.2 |
| inactive | – | – | – | – | > 10 | Cc1cccc2nc3c(nc12)-c1ccccc1C3=O | 87.1 | – | – | – | > 10 | > 10 | – | > 10 |
| – | – | – | – | – | < 0.1 | CC[C@@]1(O)C(=O)OCc2c1cc1n(c2=O)Cc2cc3c(CN(C)C)c(O)ccc3nc2-1 [TOPOTECAN] | 4.25 | 0.45 | >42.5 | 0.71 | 9.35 | – | 0.49 | – |
| inactive | – | inactive | Active | inactive | > 10 | O=C1c2ccccc2-c2nc3c(CN4CCCCC4)cccc3nc21 | 25.9 | – | – | – | > 10 | > 10 | – | > 10 |
| inactive | – | – | inactive | inactive | > 10 | O=C1c2ccccc2-c2nc3c(C(=O)NCCN4CCOCC4)cccc3nc21 | 88.6 | – | – | – | > 10 | > 10 | – | > 10 |
| inactive | inactive | Active | Active | Active | 7.29 | CN(C)CCNC(=O)c1cccc2nc3c(nc12)-c1ccccc1C3=O | 8.98 | 0.82 | 1.23 | 1.03 | 11 | 7.64 | 1.18 | 8.75 |
| Active | inactive | Active | Active | Active | 0.9 | CN(C)CCCO/N=C1\c2ccccc2-c2nc3c(CN(C)C)cccc3nc21.Cl | 0.88 | 1.13 | 0.98 | 1.09 | 0.78 | 0.75 | 1.17 | 0.81 |
| inactive | – | – | inactive | inactive | > 10 | O=Cc1cccc2nc3c(nc12)-c1ccccc1C3=O | 78.9 | – | – | – | > 10 | > 10 | – | > 10 |
| inactive | – | – | – | – | > 10 | O=C1c2ccccc2-c2nc3ccccc3nc21 | 85.3 | – | – | – | > 10 | > 10 | – | > 10 |
| inactive | – | inactive | Active | inactive | > 10 | O=C1c2ccccc2-c2nc3c(CN4CCCC4)cccc3nc21 | 9.8 | – | – | – | > 10 | 6.98 | 1.4 | > 10 |
| inactive | – | – | inactive | inactive | 10.8 | O/N=C\c1cccc2nc3c(nc12)-c1ccccc1/C3=N/O | 6.54 | 0.69 | 0.61 | 0.8 | 9.45 | 8.61 | 0.76 | 8.13 |
| inactive | – | – | inactive | inactive | > 10 | O/N=C1\c2ccccc2-c2nc3ccccc3nc21 | 51.1 | – | – | – | > 10 | > 10 | – | > 10 |
